Results on 4 compounds are retold here after ChEMBL document CHEMBL1148449, “Discovery, modeling, and human pharmacokinetics of N-(2-acetyl-4,6-dimethylphenyl)-3-(3,4-dimethylisoxazol-5-ylsulfamoyl)thiophene-2-carboxamide (TBC3711), a second generation, ETA selective, and orally bioavailable endothelin antagonist” (J Med Chem, 2004).

Series [1] is described as follows: Compound was evaluated for oral bioavailability in human. In kind it is ADME, organism-based. The following applies: in vivo, read-out: Activity.
Series [2] can be described thus: Half life period was evaluated in dog; 4-4.8. The series is classed as ADME, organism-based, Canis lupus familiaris. The settings on record: in vivo.
The nature of series [3]: (§1) Compound was evaluated for area under the curve expressed as (h*ug/ml). In kind it is ADME. The following applies: human. An outline of the steps: (§2)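 Rats given 50 mg/kg orally. Plasma was separated at once by centrifugation and stored at -80 °C. Proteins were precipitated with acetonitrile and drug measured by HPLC to give Cmax, AUC and t1/2.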
Series [4] in a line: Compound was evaluated for oral bioavailability in dog; 90-100. The series is classed as ADME, organism-based, Canis lupus familiaris. The following applies: in vivo, read-out: Activity.
Series [5] in a line: Half life period was evaluated in rat; 5.9-7.5. In kind it is ADME, organism-based. The settings on record: in vivo. An outline of the steps:
as §2

Series [6] addresses T1, Endothelin receptor type B (Homo sapiens, UniProt P24530).
T1 sequence (P24530 whole entry): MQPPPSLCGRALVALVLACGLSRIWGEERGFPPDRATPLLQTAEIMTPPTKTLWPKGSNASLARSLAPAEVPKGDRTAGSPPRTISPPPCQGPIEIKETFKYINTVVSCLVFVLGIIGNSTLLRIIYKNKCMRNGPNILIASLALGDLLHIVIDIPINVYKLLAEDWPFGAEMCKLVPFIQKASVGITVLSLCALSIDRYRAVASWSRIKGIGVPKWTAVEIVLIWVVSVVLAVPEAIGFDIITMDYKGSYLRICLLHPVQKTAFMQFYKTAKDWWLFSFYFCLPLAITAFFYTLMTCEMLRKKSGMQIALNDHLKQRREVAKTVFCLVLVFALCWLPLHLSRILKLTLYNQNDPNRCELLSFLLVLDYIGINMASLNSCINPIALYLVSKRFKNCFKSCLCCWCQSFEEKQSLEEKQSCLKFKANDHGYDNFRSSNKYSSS
The series is described as follows: Inhibitory concentration towards endothelin B receptor in human. In kind it is functional.

For series [7], the target named is T2, Endothelin-1 receptor (Rattus norvegicus, UniProt P26684).
T2 sequence (P26684 whole entry): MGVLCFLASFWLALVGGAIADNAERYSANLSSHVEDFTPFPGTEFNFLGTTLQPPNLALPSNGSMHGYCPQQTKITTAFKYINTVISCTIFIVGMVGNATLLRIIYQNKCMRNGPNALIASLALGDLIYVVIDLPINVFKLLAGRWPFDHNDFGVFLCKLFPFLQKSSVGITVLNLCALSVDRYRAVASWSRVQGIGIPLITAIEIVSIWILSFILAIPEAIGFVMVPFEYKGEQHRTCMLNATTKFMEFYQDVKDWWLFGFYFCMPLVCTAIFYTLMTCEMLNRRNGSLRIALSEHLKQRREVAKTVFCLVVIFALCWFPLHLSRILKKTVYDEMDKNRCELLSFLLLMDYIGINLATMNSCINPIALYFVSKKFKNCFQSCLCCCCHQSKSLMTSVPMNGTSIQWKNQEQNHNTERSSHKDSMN
The series is described as follows: Binding affinity towards Endothelin A receptor.

In series [8] the target is Endothelin receptor (Rattus norvegicus) (UniProt P26684+P21451). The series can be described thus: Selectivity for endothelin A receptor over endothelin receptor B. The series is classed as protein assay.
Endothelin receptor (Rattus norvegicus), sequence (P21451 whole entry, looked up, one chain of several): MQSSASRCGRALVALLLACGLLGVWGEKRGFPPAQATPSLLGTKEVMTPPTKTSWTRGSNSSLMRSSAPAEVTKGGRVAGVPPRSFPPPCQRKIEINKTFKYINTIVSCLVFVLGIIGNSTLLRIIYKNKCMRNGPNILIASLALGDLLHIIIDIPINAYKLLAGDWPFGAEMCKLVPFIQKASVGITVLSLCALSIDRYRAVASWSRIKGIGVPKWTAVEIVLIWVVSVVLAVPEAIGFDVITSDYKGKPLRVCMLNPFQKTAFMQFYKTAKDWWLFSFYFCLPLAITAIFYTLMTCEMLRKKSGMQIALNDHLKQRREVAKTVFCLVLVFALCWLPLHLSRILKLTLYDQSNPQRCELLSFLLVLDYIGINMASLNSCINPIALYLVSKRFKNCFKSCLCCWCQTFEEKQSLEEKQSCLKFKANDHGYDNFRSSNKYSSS
The test system of series [9] is Rattus norvegicus. The series is described as follows: Compound was evaluated for oral dose to effect 50% inhibition of mean pulmonary arterial pressure. In kind it is functional, Artery. An outline of the steps:
(§3)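 Acute hypoxia-induced pulmonary hypertension model in rats. Compound given orally; the oral dose giving 50% inhibition of the increase in mean pulmonary arterial pressure is reported.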

Series [10] can be described thus: Half life period was evaluated in human. In kind it is ADME.
Series [11] concerns the target Endothelin-1 receptor (Homo sapiens) (UniProt P25101). The series is described as follows: Selectivity towards endothelin A receptor in human.
Series [12] is described as follows: Half life period was evaluated in rat. The settings on record: in vivo.
In series [13] the target is T3, Endothelin-1 receptor (Homo sapiens, UniProt P25101).
T3 sequence (P25101 whole entry): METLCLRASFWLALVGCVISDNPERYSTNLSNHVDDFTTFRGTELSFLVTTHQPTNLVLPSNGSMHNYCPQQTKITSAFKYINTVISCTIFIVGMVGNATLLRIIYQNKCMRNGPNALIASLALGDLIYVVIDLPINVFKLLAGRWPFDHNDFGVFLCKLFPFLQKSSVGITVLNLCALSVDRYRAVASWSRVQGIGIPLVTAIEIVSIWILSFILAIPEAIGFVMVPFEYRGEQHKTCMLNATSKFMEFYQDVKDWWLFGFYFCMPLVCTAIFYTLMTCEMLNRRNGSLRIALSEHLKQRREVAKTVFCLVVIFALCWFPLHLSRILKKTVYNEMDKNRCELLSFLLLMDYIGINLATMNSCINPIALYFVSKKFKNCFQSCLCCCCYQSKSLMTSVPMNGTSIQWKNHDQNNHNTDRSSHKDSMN
The series is described as follows: Displacement of [125I]ET-1 from Endothelin A receptor. For orientation: In a radioligand displacement assay an active substance lowers the binding of a labelled ligand.

Series [14] in a line: Compound was evaluated for oral bioavailability in rats. The settings on record: rat, in vivo.
The nature of series [15]: Half life period was determined; 6-7. In kind it is ADME. The settings on record: human.
A short description of series [16]: Cmax in rat plasma after oral dose (50 mg/Kg). In kind it is ADME, organism-based. Further details: dose 50 mg/Kg, route oral. An outline of the steps:
as §2

A short description of series [17]: Half life period was determined. In kind it is ADME, organism-based. The settings on record: rat, in vivo. An outline of the steps: as §2
Series [18] can be described thus: as §1. The series is classed as ADME, organism-based. Also on record: concentration or dose not given beside the values. The settings on record: rat, in vivo. An outline of the steps:
as §2

In series [19] the test system is Rattus norvegicus. The series is described as follows: Compound was evaluated for oral dose to effect 50% inhibition of mean pulmonary arterial pressure (MPAP). In kind it is functional, Artery. An outline of the steps: as §3
Series [20] concerns Rattus norvegicus. The series is described as follows: Compound was evaluated for oral dose to effect 50% inhibition of mean pulmonary arterial pressure (MPAP. The series is classed as functional, Artery. An outline of the steps: as §3

With `Cc1cc2c(cc1CC(=O)c1sccc1S(=O)(=O)Nc1onc(C)c1Cl)OCO2` [SITAXENTAN], the figures for the bioavailability in series [1] and in series [4] were approximately 80% and 100%, respectively. Also, the half-life (in general, the time needed for the level to fall by half in the phase considered) in [2] was 4.8 h; in series [5], 7.5 h; in series [10] it was 6.46 h. Also, the AUC (commonly the area under the concentration-time curve, a measure of exposure) in series [3] amounted to 33 µg·h/mL. Besides, the IC50 (commonly the concentration that inhibits the measured activity by half) in [6] worked out at 9800 nM. Moreover, the Ki (as a rule, the equilibrium dissociation constant of an inhibitor or competing ligand from its target) in [7] was 0.43 nM. Moreover, the Selectivity was 7000 in series [8] and 6500 in series [11]. Moreover, the Activity in series [9] amounted to 2.5 mg/kg.

`COc1ccccc1Oc1c(NS(=O)(=O)c2ccc(C(C)C)cn2)nc(-c2ccnc(-c3nnn[nH]3)c2)nc1OCCO` [TEZOSENTAN] had a half-life in [12] of 7.8 min. The Selectivity in series [8] was 56. For the same compound, the IC50 in [13] worked out at 23 nM.

Turning to `CC(=O)c1cc(C)cc(C)c1NC(=O)c1sccc1S(=O)(=O)Nc1onc(C)c1C`, the bioavailability in series [1] is more than 80%; in [14] it was approximately 100%. For the same compound, the figures for the half-life in series [15] and in series [17] were 7 h and 5.3 h, respectively. In addition, the highest level in [16] (Cmax) was 180 µg/mL. The same compound yielded an AUC in series [18] of 1310 µg·h/mL. Moreover, the IC50 in series [13] stood at 0.08 nM. Further, the Activity in series [19] is less than 1 mg/kg. This compound also registered a Selectivity in series [11] of 441000.

For `Cc1cc(C)c(NC(=O)c2sccc2S(=O)(=O)Nc2onc(C)c2Cl)c(C(=O)CS(C)(=O)=O)c1`, the bioavailability in series [14] was determined as 16%. Also, the Cmax (in general, the peak of the concentration-time curve) in [16] stood at 37.3 µg/mL. In addition, the half-life in series [17] is 12.2 h. Further, the AUC in series [18] worked out at 636 µg·h/mL. In addition, the IC50 in series [13] stood at 0.1 nM. Further, in series [20], the ED50 (commonly the dose at which the effect has come halfway, by size or by number of responders) was more than 5 mg/kg. The same compound gave a Selectivity in series [11] of 66500.
